From publication PMC3612139 (Bioorganic chemistry, 2013) come the findings set out here.

The subject of the test is HL-60 promyelocytes. The experiment in a line: HL-60 differentiation. It counts as cell-based. The note with it: Homo sapiens, HL-60, read-out: HL-60 differentiation EC50. Put shortly: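 Differentiation of HL-60 promyelocytes to monocytes, scored as the percentage of cells reducing nitro blue tetrazolium. EC50 taken from dose–response curves as the concentration giving 50% maturation. Ratio is the average of test compound EC50 over 1α,25-(OH)2D3 EC50. Run in duplicate on at least two occasions.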

The term EC50 denotes the midpoint of the concentration-response curve. Take `C=C1/C(=C\C=C2/CCC[C@]3(C)[C@@H]([C@H](C)CCCC(C)(C)O)CC[C@@H]23)C[C@@H](O)C[C@@H]1O` [Compound 1, 1α,25-Dihydroxyvitamin D3]: the EC50 stood at 2 nM.
